An excerpt weighted towards active compounds, which were near 3.1% of everything screened.
rCAG binder: binders of r(CAG) RNA repeats, primary screen, biochemical, fluorescence; inhibition, % at 3 µM; AID 651821, 2012; actives 1.3% (n = 370,000); r(CAG) RNA repeat, TO-PRO-1 dye displacement fluorescence;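 active means inhibition above the plate cutoff, the mean of all test compounds on that plate plus 3 SD, cut at about 35% in these data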;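 further: 0% = DMSO alone and 100% = 100 µM mitoxantrone as full dye displacement; higher means more dye released from RNA so lower well fluorescence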
ATG4B inh: ATG4B protease inhibitors, primary screen, biochemical, fluorescence, uHTS. Cysteine protease ATG4B (Homo sapiens), Q9Y4P1. ATG4B cleavage of LC3-PLA2, NBD-HPC fluorescence, 1 h. inhibition, % at 8.33 µM. actives 0.51% (n = 340,000); in the data active means inhibition above about 40%
Target sequence (Q9Y4P1 whole entry, looked up): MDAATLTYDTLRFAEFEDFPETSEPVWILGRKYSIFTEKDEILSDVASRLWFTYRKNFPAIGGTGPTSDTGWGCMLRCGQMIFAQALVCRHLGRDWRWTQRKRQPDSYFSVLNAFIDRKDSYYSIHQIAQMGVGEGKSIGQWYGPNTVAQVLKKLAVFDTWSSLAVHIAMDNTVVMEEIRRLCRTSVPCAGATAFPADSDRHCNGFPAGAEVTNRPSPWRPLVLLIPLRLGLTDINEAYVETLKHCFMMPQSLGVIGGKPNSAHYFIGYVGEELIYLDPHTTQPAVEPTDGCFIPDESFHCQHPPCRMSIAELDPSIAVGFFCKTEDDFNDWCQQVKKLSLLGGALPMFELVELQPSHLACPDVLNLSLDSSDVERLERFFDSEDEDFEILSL
UHRF1 binding: UHRF1 methylated DNA binding inhibitors, primary screen, counter-screen for MBD2 inhibitor project, biochemical, TR-FRET, human UHRF1, single concentration; UHRF1 binding to methylated oligo; E3 ubiquitin-protein ligase UHRF1 (Homo sapiens), Q96T88; inhibition, % at 4.4 µM; actives 0.75% (n = 370,000); in the data active means inhibition above about 21%;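 further: UHRF1 SRA domain binding a hemimethylated CpG hairpin DNA probe; 0% = median of test compound wells and 100% = reference inhibitor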
LEDGF integ inh: blockers of LEDGF/p75-dependent integrase strand transfer – biochemical, TR-FRET, high throughput, primary screen. HIV-1 integrase (with human LEDGF/p75). TR-FRET IN-LEDGF/p75 DNA integration, Eu/Cy5. inhibition, % at 3.7 µM. actives 0.64% (n = 370,000). AID 743269, 2014;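 active means inhibition above the screen-wide mean plus 3 SD, cut at about 13% in these data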;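 further: signal is the Cy5 over europium emission ratio at 671 and 618 nm; 0% = plate median of compound wells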
MBD2 inh: inhibitors of MBD2 binding to methylated DNA, primary screen, biochemical, TR-FRET, DNA-binding domain, human | MBD2 binding to methylated oligonucleotide | actives 0.31% (n = 370,000) | AID 686964, 2013 | Methyl-CpG-binding domain protein 2 (Homo sapiens), Q9UBB5 | inhibition, % at 4.4 µM; in the data active means inhibition above about 13%
CSN deneddyl inh: inhibitors of CSN-mediated cullin deneddylation, primary screen, biochemical, fluorescence polarization, uHTS | Purified CSN, SCF-Nedd8-OG deneddylation | actives 0.38% (n = 360,000) | inhibition, % at 12.5 µM | COP9 signalosome complex subunit 5 (Homo sapiens), Q92905 | AID 651999, 2013;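 active means pattern-corrected inhibition above about 35%, with an unprinted fluorescence ratio check between 0.5 and 1.5, limit read from the data, passing the limit was not always enough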;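 further: 0% = enzyme with substrate and 100% = substrate without enzyme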
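Assay system: purified human Csn5 enzyme expressed in HEK293T cells; measure: % inhibition; also added: SCFSkp2-Nedd8OG substrate at 10 nM final; technique: fluorescence polarization; times: reaction 90 min, room temperature; medium: Tris buffer pH 7.5, NaCl, DTT, Tween-20, trehalose, ovalbumin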
Numbers without * were called inactive; nt = not tested or not shown.

SMILES | rCAG binder | ATG4B inh | UHRF1 binding | LEDGF integ inh | MBD2 inh | CSN deneddyl inh
COc1ccc(OC)c(NC(=O)C(C)N2c3cccc4cccc(c34)S2(=O)=O)c1 (stereo unspecified) | 9 | 6 | 3 | 30* | -6 | -4
Cc1cccc(N2NC(=O)/C(=C/c3ccc(-c4ccc(Cl)c(C(=O)O)c4)o3)C2=O)c1 | 20 | 0 | 31* | 5 | 6 | 24
O=c1cc(CN2CCOCC2)c2cc(Cl)c(O)cc2o1 | 3 | -2 | 40* | 2 | 12 | 1
Cc1ccc(/C=C2/Sc3ccc(C(=O)NCc4ccccn4)cc3NC2=O)cc1 | 6 | 3 | 0 | 4 | 1 | 61*
CN(C)CCOC(C)(c1ccccc1)c1ccccn1 (stereo unspecified) | 0 | 6 | 66* | 3 | -1 | 0
CN(C)c1ccccc1-c1cc(NC=O)c2ncc(-c3cccc(C(F)(F)F)c3)n2c1 | -31 | nt | 14 | 0 | 42* | -75
N/C(=N\N=C\c1ccco1)SC1CC(=O)N(c2ccccc2)C1=O (stereo unspecified) | 5 | -3 | -3 | -5 | 4 | -4
Clc1ccccc1-c1nn2c(-c3cc(-c4ccccc4)n[nH]3)nnc2s1 | 15 | nt | -5 | 2 | -2 | nt
COc1cc(C(O)CO)ccc1O (stereo unspecified) | -2 | 2 | 1 | 2 | 8 | 0
Cc1cc(/C=C(\C#N)C(=O)N2CCOCC2)c(C)n1C1CCCC1 | -7 | 0 | 9 | 0 | 3 | 110*
C#CCOCCOCCOCCNc1nc(N2CCN(C(=O)CCCCCCCCCCNC(=O)[C@H]([C@@H](C)CC)n3cc(CCCCCN)nn3)CC2)nc(N2CCN(C(=O)CCCCCCCCCCNC(=O)[C@H]([C@@H](C)CC)n3cc(CCCCN=C(N)N)nn3)CC2)n1 | nt | nt | nt | nt | nt | 116*
CCOc1c(C(N)=O)cc([N+](=O)[O-])cc1[N+](=O)[O-] | -1 | -1 | -2 | 4 | -4 | 4
COP(=O)(OC)C(NC(=O)OCc1ccccc1)C(C)C (stereo unspecified) | 1 | nt | -2 | -2 | -1 | nt
Cc1nn(-c2ccccc2)c(C)c1C(=O)Oc1ccccc1 | -5 | -6 | 32* | 0 | 1 | 1
Oc1c(Br)cc(Br)c2cccnc12 | 15 | 9 | -10 | 0 | -7 | -4
COC(=O)[C@@]1(Cc2ccc(F)cc2)[C@H]2c3cc(C(=O)N4CCCC4)n(Cc4cc(C)n(C)n4)c3C[C@H]2CN1C(=O)c1ccccc1 | 4 | nt | 0 | 2 | -4 | -4
CC(C)(C)c1ccc(S(=O)(=O)N2CCCC2C(=O)N2CCN(c3ccccc3)CC2)cc1 (stereo unspecified) | 8 | nt | 4 | -5 | 0 | nt
COC(=O)c1ccc2nc(-c3ccc(F)cc3)c(Cc3ccccc3)n2c1 | 7 | nt | 23* | 7 | 2 | -5
Cc1cc(=O)oc2cc(NC(=O)c3ccccc3C(=O)O)ccc12 | -1 | 0 | -3 | 2 | -6 | -4
Cc1cc2c(cc1C)C(c1ccccc1Br)CC(=O)N2 (stereo unspecified) | -1 | 3 | 23* | 10 | 10 | -5
C[C@H]1C2CC(OC(=O)Nc3cccc(F)c3)C(C2)[C@H]2CCCCN21 (stereo partly specified) | 2 | nt | -1 | -2 | 0 | nt
CNC(=O)c1sc(-c2ccc(Cl)cc2)nc1C | 0 | 1 | -4 | 2 | -7 | 1
COc1ccc(Nc2nc(Cl)c(C=O)s2)cc1 | nt | nt | nt | nt | nt | 41*
O=C(OC12CCCN(C1)/C(=C/c1ccncc1)C2)c1ccc(Cl)cc1 (stereo unspecified) | 3 | nt | 1 | -1 | -1 | nt
Cc1nnc(SCC(=O)NC(=O)NCc2ccco2)s1 | 1 | -7 | 30* | 4 | -1 | -1
SMILES | rCAG binder | ATG4B inh | UHRF1 binding | LEDGF integ inh | MBD2 inh | CSN deneddyl inh
CCOc1ccc(Oc2c(Cl)c(Br)nn(Cc3cccc4ccccc34)c2=O)cc1 | 7 | nt | -1 | 2 | 7 | nt
O=C(c1ccccc1C(F)(F)F)N1CCC(Oc2cccnc2)CC1 | -1 | nt | 1 | 3 | 1 | nt
Cc1nc(C(F)(F)F)ccc1C(=O)NCC(O)c1ccccc1 (stereo unspecified) | -1 | -7 | 46* | -5 | 4 | -1
COc1ccccc1NC(=O)Nc1nnc(Cc2ccccc2F)s1 | 7 | -3 | 4 | 2 | 0 | -4
O=C1CCC[C@H]2C[C@H](NCc3ccc(F)cc3F)CC[C@]23CCCN13 | nt | nt | -1 | 0 | 2 | nt
Cc1ccccc1CS(=O)(=O)Cc1ccc(C(=O)Nc2ccccc2C)o1 | 2 | nt | 0 | 2 | -2 | nt
C[C@H]1COc2cccc(NCCO)c2S(=O)(=O)N1 | 2 | nt | 7 | 1 | 0 | nt
COC(=O)C1CN(Cc2cn(Cc3ccc(F)cc3)nn2)CCS(=O)(=O)N1Cc1ccc(C)cc1 (stereo unspecified) | 2 | nt | 0 | -3 | -2 | nt
O=C(O)CCN(Cc1ccccc1)S(=O)(=O)c1ccccc1Cl | 2 | -14 | 22* | 1 | 7 | 1
COc1ccccc1NC(=S)OCCN1CCCC12CCC(c1ccccc1)CC2 (stereo unspecified) | nt | nt | 2 | 2 | 8 | nt
COC(=O)C1OC(OC2CC[C@]3(C)C(CC[C@@]4(C)[C@@H]3CC=C3[C@@H]5CC(C)(C)CC[C@]5(C(=O)OC5OC(CO)C(O)C(O)C5O)CC[C@]34C)C2(C)C)C(O)C(O)C1O[C@H]1OCC(O)C(O)C1O (stereo partly specified) | nt | nt | nt | nt | nt | 0
O=C(C1CC1)C1(C(=O)N2CCOCC2)CC(c2ccccn2)=NO1 (stereo unspecified) | 1 | nt | 5 | -1 | 2 | nt
C#CCOCCOCCOCCNc1nc(N2CCN(C(=O)CCCCCCCCCCNC(=O)Cn3cc(CCCCCN)nn3)CC2)nc(N2CCN(C(=O)CCCCCCCCCCNC(=O)[C@H]([C@@H](C)CC)n3cc(CCCCN=C(N)N)nn3)CC2)n1 | nt | 49* | nt | nt | nt | 100*
Clc1nnc2ccc(-c3ccccc3)nn12 | 0 | -2 | -5 | 4 | 7 | 54*
CCn1c(CNC(=O)COc2ccc(C(C)C)cc2)nnc1SCC(=O)Nc1ccc(F)cc1 | -7 | -41 | -2 | 1 | -1 | -6
Cc1onc(-c2ccccc2Cl)c1C(=O)Nc1nnc(-c2ccc(Br)cc2)s1 | 46* | 6 | -2 | -1 | -1 | -2
